# Laboratory results as given in ChEMBL document CHEMBL1914326, “Synthesis and anticonvulsant properties of new acetamide derivatives of phthalimide, and its saturated cyclohexane and norbornene analogs” (Eur J Med Chem, 2011).
# The source made the active and inactive calls. The calls are words filed in the database; no cut-off is given here.
# Key:
# Mus musculus [1] = assay: Neurotoxicity in CF1 albino mouse assessed as unable to grasp rotarod at 300 mg/kg, ip after 4 hrs by rotarod test; type: toxicity, organism-based; design: dose 300 mg/kg, route intraperitoneal; conditions: in vivo
# Method in brief: (§1)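 Acute neurotoxicity was scored on the minimal motor impairment rotorod test in male CF-1 mice. Animals in groups of eight were dosed i.p. at 30, 100 or 300 mg/kg in 0.5% methylcellulose/water and examined at 0.5 and 4 h. Untreated controls keep their balance on the rod for a prolonged time. The minimum dose causing impairment was recorded.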
# Mus musculus [2] = assay: Anticonvulsant activity in CF1 albino mouse assessed as protection against subcutaneous pentylenetetrazole-induced seizures at 300 mg/kg, ip after 0.5 hrs; type: functional, organism-based; design: dose 300 mg/kg
# Method in brief: (§2)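 Male CF-1 mice in groups of eight were dosed i.p. at 30, 100 or 300 mg/kg in 0.5% methylcellulose/water. At 0.5 and 4 h, pentylenetetrazole 85 mg/kg (CD97 dose) was given s.c. This dose produces clonic seizures lasting at least 5 s. The minimum protective dose was recorded, with a top dose of 300 mg/kg.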
# Mus musculus [3] = assay: Anticonvulsant activity in ip dosed CF1 albino mouse assessed as protection against maximal electroshock after 0.5 hrs; type: functional; conditions: read-out: MED
# Method in brief: (§3)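 Male albino CF-1 mice in groups of eight received i.p. doses of 30, 100 and 300 mg/kg, suspended in 0.5% methylcellulose/water. Maximal electroshock seizures were tested at 0.5 and 4 h, with one additional 0.25 h reading at 100 mg/kg. The minimum dose giving protection was recorded. A dash means no activity at 300 mg/kg.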
# Mus musculus [4] = assay: Neurotoxicity in ip dosed CF1 albino mouse assessed as minimum dose required to cause motor impairment after 0.5 hrs by rotarod test; type: toxicity, organism-based; conditions: in vivo; method in brief: as §1
# Mus musculus [5] = assay: Anticonvulsant activity in CF1 albino mouse assessed as protection against subcutaneous pentylenetetrazole-induced seizures at 300 mg/kg, ip after 4 hrs; type: functional, organism-based; design: dose 300 mg/kg; method in brief: as §2
# Mus musculus [6] = assay: Anticonvulsant activity in ip dosed CF1 albino mouse assessed as protection against maximal electroshock after 4 hrs; type: functional; conditions: read-out: MED; method in brief: as §3
# Rattus norvegicus [7] = assay: Anticonvulsant activity in po dosed rat assessed as protection against maximal electroshock; type: functional
# Mus musculus [8] = assay: Neurotoxicity in CF1 albino mouse assessed as motor impairment at 300 mg/kg, ip after 0.5 hrs by rotarod test; type: toxicity, organism-based; design: dose 300 mg/kg, route intraperitoneal; conditions: in vivo; method in brief: as §1
# Mus musculus [9] = assay: Neurotoxicity in CF1 albino mouse assessed as motor impairment at 300 mg/kg, ip after 4 hrs by rotarod test; type: toxicity, organism-based; design: dose 300 mg/kg, route intraperitoneal; conditions: in vivo; method in brief: as §1
# Mus musculus [10] = assay: Anticonvulsant activity in CF1 albino mouse assessed as protection against maximal electroshock at 300 mg/kg, ip after 4 hrs; type: functional, organism-based; design: dose 300 mg/kg; method in brief: as §3
# Mus musculus [11] = assay: Anticonvulsant activity in CF1 albino mouse assessed as protection against maximal electroshock at 300 mg/kg, ip after 0.5 hrs; type: functional, organism-based; design: dose 300 mg/kg; method in brief: as §3
# Mus musculus [12] = assay: Anticonvulsant activity in ip dosed CF1 albino mouse assessed as protection against subcutaneous pentylenetetrazole-induced after 0.5 hrs; type: functional; conditions: read-out: MED; method in brief: as §2
# Rattus norvegicus [13] = assay: Neurotoxicity in Sprague-Dawley albino rat assessed as motor impairment at 30 mg/kg, po by rotarod test; type: toxicity, organism-based; design: dose 30 mg/kg, route oral; conditions: in vivo
# Method in brief: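 Male Sprague-Dawley rats in groups of four were given 30 mg/kg orally in 0.5% methylcellulose/water. Motor impairment was then assessed on the standardized minimal motor impairment rotorod test.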
# Rattus norvegicus [14] = assay: Anticonvulsant activity in Sprague-Dawley albino rat assessed as protection against maximal electroshock at 30 mg/kg, po after 0.5 hrs; type: functional
# Method in brief: (§4)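 Male Sprague-Dawley rats in groups of four received 30 mg/kg p.o. as a suspension in 0.5% methylcellulose/water. Maximal electroshock seizure protection was scored at 0.25, 0.5, 1, 2 and 4 h and reported as rats protected/rats tested.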
# Mus musculus [15] = assay: Neurotoxicity in ip dosed CF1 albino mouse assessed as minimum dose required to cause motor impairment after 4 hrs by rotarod test; type: toxicity, organism-based; conditions: in vivo; method in brief: as §1
# Rattus norvegicus [16] = assay: Anticonvulsant activity in Sprague-Dawley albino rat assessed as protection against maximal electroshock at 30 mg/kg, po after 2 hrs; type: functional; method in brief: as §4
# Rattus norvegicus [17] = assay: Anticonvulsant activity in Sprague-Dawley albino rat assessed as protection against maximal electroshock at 30 mg/kg, po after 0.25 hrs; type: functional; method in brief: as §4
# Rattus norvegicus [18] = assay: Anticonvulsant activity in Sprague-Dawley albino rat assessed as protection against maximal electroshock at 30 mg/kg, po after 1 hr; type: functional; method in brief: as §4
# Rattus norvegicus [19] = assay: Anticonvulsant activity in Sprague-Dawley albino rat assessed as protection against maximal electroshock at 30 mg/kg, po after 4 hrs; type: functional; method in brief: as §4
# Mus musculus [20] = assay: Anticonvulsant activity in ip dosed CF1 albino mouse assessed as protection against subcutaneous pentylenetetrazole-induced after 4 hrs; type: functional; conditions: read-out: MED; method in brief: as §2
SMILES,Activity (Mus musculus [2]),minimal effective dose (Mus musculus [3]) [mg/kg],Activity (Mus musculus [5]),Activity (Mus musculus [8]),Activity (Mus musculus [9]),Activity (Mus musculus [10]),Activity (Mus musculus [11]),further results
O=C(CN1C(=O)C2C3C=CC(C3)C2C1=O)N1CCN(c2ccc(F)cc2)CC1 (stereo not given),inactive,100,inactive,–,–,–,–,Activity (Mus musculus [1]): Toxic; MTC (Mus musculus [4]): 300 mg/kg; minimal effective dose (Mus musculus [6]): 100 mg/kg
Nc1ccc(N2C(=O)c3ccccc3C2=O)c(Cl)c1,–,–,–,–,–,–,–,ED50 (Rattus norvegicus [7]): 5.7 mg/kg
O=C(CN1C(=O)c2ccccc2C1=O)N1CCN(c2ccccc2Cl)CC1,inactive,100,inactive,Non-toxic,Non-toxic,inactive,–,–
O=C1CC2(CCc3ccccc3C2)C(=O)N1CN1CCN(c2cccc(C(F)(F)F)c2)CC1 (stereo not given),–,–,–,–,–,–,–,ED50 (Rattus norvegicus [7]): 9 mg/kg
O=C(CN1C(=O)C2CCCCC2C1=O)N1CCN(Cc2ccccc2)CC1 (stereo not given),inactive,–,inactive,–,Non-toxic,inactive,inactive,MTC (Mus musculus [4]): 300 mg/kg
O=C(CN1C(=O)c2ccccc2C1=O)N1CCN(c2ccccc2F)CC1,–,300,inactive,Non-toxic,Non-toxic,inactive,–,minimal effective dose (Mus musculus [12]): 300 mg/kg
O=C(CN1C(=O)c2ccccc2C1=O)N1CCN(Cc2ccccc2)CC1,inactive,–,inactive,Non-toxic,Non-toxic,inactive,inactive,–
O=C(CN1C(=O)C2CCCCC2C1=O)N1CCN(CCO)CC1 (stereo not given),inactive,–,inactive,Non-toxic,Non-toxic,inactive,inactive,–
O=C1NC(=O)C(c2ccccc2)(c2ccccc2)N1 [PHENYTOIN],inactive,30,inactive,–,–,–,–,Activity (Rattus norvegicus [13]): Non-toxic; Activity (Rattus norvegicus [14]): 100%; MTC (Mus musculus [15]): 100 mg/kg; MTC (Mus musculus [4]): 100 mg/kg; Activity (Rattus norvegicus [16]): 75%; Activity (Rattus norvegicus [17]): 25%; Activity (Rattus norvegicus [18]): 75%; Activity (Rattus norvegicus [19]): 75%; minimal effective dose (Mus musculus [6]): 30 mg/kg
O=C(CN1C(=O)c2ccccc2C1=O)N1CCN(CCO)CC1,inactive,–,inactive,Non-toxic,Non-toxic,inactive,inactive,–
O=C(CN1C(=O)C2C3C=CC(C3)C2C1=O)N1CCN(c2ccccc2)CC1 (stereo not given),inactive,–,inactive,Non-toxic,Non-toxic,inactive,inactive,–
O=C(CN1C(=O)C2CCCCC2C1=O)N1CCN(c2ccccc2)CC1 (stereo not given),inactive,300,inactive,Non-toxic,Non-toxic,inactive,–,–
O=C(CN1C(=O)c2ccccc2C1=O)N1CCN(c2cccc(Cl)c2)CC1,inactive,–,inactive,Non-toxic,Non-toxic,inactive,inactive,–
CCC1(C)CC(=O)NC1=O (stereo not given) [ETHOSUXIMIDE],–,–,–,Non-toxic,Non-toxic,inactive,inactive,minimal effective dose (Mus musculus [12]): 100 mg/kg; minimal effective dose (Mus musculus [20]): 300 mg/kg
O=C(CN1C(=O)C2C3C=CC(C3)C2C1=O)N1CCN(c2ccccc2F)CC1 (stereo not given),inactive,–,inactive,Non-toxic,Non-toxic,inactive,inactive,–
O=C(CN1C(=O)c2ccccc2C1=O)N1CCN(c2cccc(Cl)c2Cl)CC1,inactive,–,inactive,Non-toxic,Non-toxic,–,inactive,minimal effective dose (Mus musculus [6]): 100 mg/kg
O=C(CN1C(=O)c2ccccc2C1=O)N1CCN(c2ccc(Cl)cc2)CC1,inactive,100,inactive,Non-toxic,Non-toxic,–,–,Activity (Rattus norvegicus [13]): Non-toxic; Activity (Rattus norvegicus [14]): 0%; Activity (Rattus norvegicus [16]): 0%; Activity (Rattus norvegicus [17]): 0%; Activity (Rattus norvegicus [18]): 0%; Activity (Rattus norvegicus [19]): 50%; minimal effective dose (Mus musculus [6]): 100 mg/kg
O=C(CN1C(=O)C2CCCCC2C1=O)N1CCOCC1 (stereo not given),inactive,–,–,–,Non-toxic,inactive,inactive,MTC (Mus musculus [4]): 300 mg/kg; minimal effective dose (Mus musculus [20]): 300 mg/kg
NC(=O)N1c2ccccc2C=Cc2ccccc21 [CARBAMAZEPINE],–,30,–,–,–,–,–,minimal effective dose (Mus musculus [12]): 100 mg/kg; MTC (Mus musculus [15]): 300 mg/kg; MTC (Mus musculus [4]): 100 mg/kg; minimal effective dose (Mus musculus [20]): 300 mg/kg; minimal effective dose (Mus musculus [6]): 100 mg/kg
O=C(CN1C(=O)C2CCCCC2C1=O)N1CCN(c2cccc(Cl)c2)CC1 (stereo not given),inactive,–,inactive,Non-toxic,Non-toxic,inactive,inactive,–
O=C(CN1C(=O)c2ccccc2C1=O)N1CCN(c2ccccc2)CC1,inactive,100,inactive,Non-toxic,Non-toxic,inactive,–,–
O=C(CN1C(=O)C2C3C=CC(C3)C2C1=O)N1CCN(Cc2ccccc2)CC1 (stereo not given),inactive,–,inactive,Non-toxic,Non-toxic,inactive,inactive,–
O=C(CN1C(=O)C2C3C=CC(C3)C2C1=O)N1CCN(c2cccc(Cl)c2)CC1 (stereo not given),inactive,–,inactive,Non-toxic,Non-toxic,inactive,inactive,–
O=C(CN1C(=O)c2ccccc2C1=O)N1CCN(c2cccc(C(F)(F)F)c2)CC1,inactive,–,inactive,Non-toxic,Non-toxic,–,inactive,minimal effective dose (Mus musculus [6]): 100 mg/kg
O=C(CN1C(=O)C2CCCCC2C1=O)N1CCN(c2ccc(Cl)cc2)CC1 (stereo not given),inactive,–,inactive,Non-toxic,Non-toxic,–,inactive,minimal effective dose (Mus musculus [6]): 300 mg/kg
O=C(CN1C(=O)c2ccccc2C1=O)N1CCN(c2ccc(F)cc2)CC1,–,30,–,–,–,–,–,Activity (Rattus norvegicus [13]): Non-toxic; minimal effective dose (Mus musculus [12]): 300 mg/kg; Activity (Rattus norvegicus [14]): 50%; MTC (Mus musculus [15]): 300 mg/kg; MTC (Mus musculus [4]): 300 mg/kg; Activity (Rattus norvegicus [16]): 100%; Activity (Rattus norvegicus [17]): 25%; Activity (Rattus norvegicus [18]): 50%; Activity (Rattus norvegicus [19]): 100%; minimal effective dose (Mus musculus [20]): 300 mg/kg; minimal effective dose (Mus musculus [6]): 100 mg/kg
O=C(CN1C(=O)C2CCCCC2C1=O)N1CCN(c2cccc(C(F)(F)F)c2)CC1 (stereo not given),inactive,100,inactive,Non-toxic,Non-toxic,inactive,–,–
